Results taken from ChEMBL document CHEMBL4373718, “Germacrane Sesquiterpenoids as a New Type of Anticardiac Fibrosis Agent Targeting Transforming Growth Factor β Type I Receptor” (J Med Chem, 2019).
Active and inactive are the calls of the source. The rule behind the calls is not given here.

Tests used:
[1] = Cytotoxicity against Sprague-Dawley rat cardiac fibroblasts assessed as reduction in cell viability at 25 uM measured after 48 hrs by MTT assay
Method in brief: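 Primary adult male SD rat cardiac fibroblasts at passages 2–4, 5000 cells per well. Treated for 48 h, then MTT (5 mg/mL) for 4 h. Formazan dissolved in DMSO and absorbance read at 570 nm. Triplicate wells, three independent experiments.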

[2] = molecular target: T1, TGF-beta receptor type-1 (Rattus norvegicus) (UniProt P80204); assay: Inhibition of TGFbeta1 receptor in TGFbeta1-stimulated Sprague-Dawley rat cardiac fibroblasts assessed as reduction in collagen 1 expression measured after 12 hrs by Western blot analysis
T1 sequence (whole entry): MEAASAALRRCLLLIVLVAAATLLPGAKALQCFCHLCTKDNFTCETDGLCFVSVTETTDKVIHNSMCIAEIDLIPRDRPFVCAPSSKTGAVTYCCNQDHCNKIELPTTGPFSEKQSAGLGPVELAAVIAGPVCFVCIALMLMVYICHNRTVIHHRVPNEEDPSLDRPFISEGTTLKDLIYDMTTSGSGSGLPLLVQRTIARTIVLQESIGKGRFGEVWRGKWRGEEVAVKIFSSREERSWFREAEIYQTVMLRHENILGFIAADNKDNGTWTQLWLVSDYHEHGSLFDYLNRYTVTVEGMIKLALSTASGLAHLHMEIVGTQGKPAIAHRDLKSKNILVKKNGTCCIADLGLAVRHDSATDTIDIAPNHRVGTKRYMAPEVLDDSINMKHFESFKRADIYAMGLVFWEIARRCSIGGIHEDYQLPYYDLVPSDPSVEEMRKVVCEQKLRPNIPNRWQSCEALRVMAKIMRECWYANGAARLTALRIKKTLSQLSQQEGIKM
Method in brief: (§1)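 Primary rat cardiac fibroblasts (passages 2–4, 3×10^5 per well) treated with compound plus 10 ng/mL TGFβ1 for 12 h; tested at 2.5, 5 and 10 µM. Lysates run on 10% SDS-PAGE (30 µg protein), probed for FN, α-SMA and collagen I/III, and quantified by densitometry against GAPDH. N=3 independent experiments.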

[3] = molecular target: T1, TGF-beta receptor type-1 (Rattus norvegicus); assay: Inhibition of TGFbeta1 receptor in TGFbeta1-stimulated Sprague-Dawley rat cardiac fibroblasts assessed as reduction in collagen 3 expression measured after 12 hrs by Western blot analysis; method in brief: as §1
[4] = molecular target: T1, TGF-beta receptor type-1 (Rattus norvegicus); assay: Inhibition of TGFbeta1 receptor in TGFbeta1-stimulated Sprague-Dawley rat cardiac fibroblasts assessed as reduction in collagen 1 mRNA expression at 2.5 to 10 uM measured after 12 hrs by qRT-PCR analysis
Method in brief: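 Primary rat cardiac fibroblasts (3×10^5 per well) treated with compound plus 10 ng/mL TGFβ1 for 12 h. Total RNA extracted and target transcripts measured by SYBR Green qRT-PCR, normalized to GAPDH.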

[5] = Effect on total Smad2 expression in TGFbeta1-stimulated Sprague-Dawley rat cardiac fibroblasts at 10 uM measured after 5 to 30 mins by Western blot analysis; type: ADME
[6] = molecular target: T1, TGF-beta receptor type-1 (Rattus norvegicus); assay: Inhibition of TGFbeta1 receptor in TGFbeta1-stimulated Sprague-Dawley rat cardiac fibroblasts assessed as reduction in Smad3 nuclear translocation at 10 uM measured after 5 mins by DAPI staining-based laser confocal microscopic analysis
Method in brief: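 Primary rat cardiac fibroblasts treated with 10 µM compound plus 10 ng/mL TGFβ1 for 5 min. Fixed in 4% PFA, permeabilized with 0.1% Triton X-100, blocked with goat serum. Stained with anti-Smad2 or anti-Smad3 overnight at 4 °C, then Alexa 594 secondary and DAPI nuclear stain. Imaged by confocal microscopy.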

Rattus norvegicus [7] = species: Rattus norvegicus; assay: Effect on TGFbeta2 receptor expression in TGFbeta1-stimulated Sprague-Dawley rat cardiac fibroblasts at 2.5 to 10 uM measured after 5 mins by Western blot analysis; type: functional
[8] = molecular target: TGF-beta receptor type-2 (Homo sapiens) (UniProt P37173); assay: Inhibition of recombinant human N-terminal GST-tagged TGFbeta2 receptor (190 to end residues) expressed in baculovirus infected Sf9 insect cells up to 100 uM using MBP as substrate measured after 2 hrs by ADP-Glo assay
TGF-beta receptor type-2 (Homo sapiens), sequence (P37173 whole entry): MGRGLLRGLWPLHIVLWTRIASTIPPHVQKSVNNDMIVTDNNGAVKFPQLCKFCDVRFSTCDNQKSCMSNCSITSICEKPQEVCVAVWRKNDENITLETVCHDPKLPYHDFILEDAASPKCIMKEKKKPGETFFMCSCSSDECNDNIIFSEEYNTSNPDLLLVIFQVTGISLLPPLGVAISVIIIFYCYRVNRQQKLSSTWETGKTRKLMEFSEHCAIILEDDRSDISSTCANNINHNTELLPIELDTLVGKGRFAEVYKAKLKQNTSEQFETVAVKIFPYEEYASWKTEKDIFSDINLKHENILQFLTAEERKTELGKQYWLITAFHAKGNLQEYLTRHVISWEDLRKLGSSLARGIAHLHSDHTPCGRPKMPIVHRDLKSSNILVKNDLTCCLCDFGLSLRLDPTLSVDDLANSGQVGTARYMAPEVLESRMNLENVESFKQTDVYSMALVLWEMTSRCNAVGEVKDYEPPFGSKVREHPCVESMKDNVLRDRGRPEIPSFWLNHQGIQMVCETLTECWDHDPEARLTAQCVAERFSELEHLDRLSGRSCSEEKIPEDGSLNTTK
Method in brief: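 Recombinant human TβRII produced in Sf9 cells. Compound serially diluted from DMSO and incubated with enzyme, 50 µM ATP and 0.1 g/L MBP for 2 h at room temperature. Kinase activity read as ADP generated.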

Rattus norvegicus [9] = assay: Antifibrotic activity in abdominal aortic constriction Sprague-Dawley rat model of cardiac fibrosis assessed as down regulation of fibronectin expression in heart at 5 mg/kg, ip administered once daily for 4 weeks measured post-last dose by Western blot analysis; type: functional, organism-based
Method in brief: (§2)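 AAC rats dosed ip daily for 4 weeks, n=8 per group. Hearts homogenized in lysis buffer with protease and phosphatase inhibitors and spun at 12,000 rpm for 30 min at 4 °C. Nuclear and cytoplasmic fractions prepared with a kit. Protein measured by BCA; 30 µg run on 10% SDS-PAGE, transferred to PVDF and immunoblotted; bands quantified by densitometry.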

Rattus norvegicus [10] = assay: Antifibrotic activity in abdominal aortic constriction Sprague-Dawley rat model of cardiac fibrosis assessed as down regulation of alpha-SMA expression in heart at 5 mg/kg, ip administered once daily for 4 weeks measured post-last dose by Western blot analysis; type: functional, organism-based; method in brief: as §2
Rattus norvegicus [11] = assay: Antifibrotic activity in abdominal aortic constriction Sprague-Dawley rat model of cardiac fibrosis assessed as reduction in Smad2 phosphorylation in heart at 5 mg/kg, ip administered once daily for 4 weeks measured post-last dose by Western blot analysis; type: functional, organism-based; method in brief: as §2
Rattus norvegicus [12] = assay: Antifibrotic activity in abdominal aortic constriction Sprague-Dawley rat model of cardiac fibrosis assessed as reduction in Smad3 phosphorylation in heart at 5 mg/kg, ip administered once daily for 4 weeks measured post-last dose by Western blot analysis; type: functional, organism-based; method in brief: as §2
Rattus norvegicus [13] = assay: Antifibrotic activity in abdominal aortic constriction Sprague-Dawley rat model of cardiac fibrosis assessed as reduction in Smad2 nuclear translocation in heart at 5 mg/kg, ip administered once daily for 4 weeks measured post-last dose by Western blot analysis; type: functional, organism-based; method in brief: as §2
Rattus norvegicus [14] = assay: Antifibrotic activity in abdominal aortic constriction Sprague-Dawley rat model of cardiac fibrosis assessed as reduction in Smad3 nuclear translocation in heart at 5 mg/kg, ip administered once daily for 4 weeks measured post-last dose by Western blot analysis; type: functional, organism-based; method in brief: as §2
Rattus norvegicus [15] = assay: Antifibrotic activity in abdominal aortic constriction Sprague-Dawley rat model of cardiac fibrosis assessed as diastolic left ventricular anterior wall thickness at 5 mg/kg, ip administered once daily for 4 weeks measured post-last dose by echocardiography (reference value: 2.48 +/- 0.42 mm); type: functional
Rattus norvegicus [16] = assay: Antifibrotic activity in abdominal aortic constriction Sprague-Dawley rat model of cardiac fibrosis assessed as systolic left ventricular internal diameter at 5 mg/kg, ip administered once daily for 4 weeks measured post-last dose by echocardiography (reference value: 3.99 +/- 0.41 mm); type: functional
Rattus norvegicus [17] = assay: Antifibrotic activity in abdominal aortic constriction Sprague-Dawley rat model of cardiac fibrosis assessed as fractional shortening at 5 mg/kg, ip administered once daily for 4 weeks measured post-last dose by echocardiography (reference value: 48.17 +/- 4.69%); type: functional

C=C(C)[C@@H]1C/C=C(\C)C(=O)CCC2=C[C@@H]1OC2=O
Activity [1]: Non-Toxic | inhibition [2]: Dose-dependent effect | inhibition [3]: Dose-dependent effect | inhibition [4]: Active | Activity [5]: Non-Toxic | inhibition [6]: Active | Activity (Rattus norvegicus [7]): inactive | inhibition [8]: inactive | Activity (Rattus norvegicus [9]): Active | Activity (Rattus norvegicus [10]): Active | Activity (Rattus norvegicus [11]): Active | Activity (Rattus norvegicus [12]): Active | Activity (Rattus norvegicus [13]): Active | Activity (Rattus norvegicus [14]): Active | Activity (Rattus norvegicus [15]): 2.11 mm | Activity (Rattus norvegicus [16]): 4.74 mm | Activity (Rattus norvegicus [17]): 42.54%
